Data taken from the EternaBench riboswitch data.

Test system: MS2 coat protein
Assay: apparent Kd, MS2 coat protein; higher = weaker binding; RNA-MaP array; FMN 200 µM where present
In short: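 Designs were transcribed by stalled E. coli RNA polymerase on Illumina sequencing-chip clusters. They were titrated with SNAP-549-labelled MS2 coat protein from 0.7 or 1.5 nM, doubling to 3 µM, without and then with constant ligand. Buffer: 100 mM Tris-HCl pH 7.5, 80 mM KCl, 4 mM MgCl2, BSA, DTT, yeast tRNA, Tween-20. Green signal was normalised to red-channel RNA signal and control-cluster median Fmax. Apparent Kd is the median of filtered per-cluster binding-curve fits.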

[1] = designed as: OFF switch for flavin mononucleotide, no ligand
[2] = ligand present: flavin mononucleotide, designed as: OFF switch for flavin mononucleotide
[3] = designed as: ON switch for flavin mononucleotide, no ligand
[4] = ligand present: flavin mononucleotide, designed as: ON switch for flavin mononucleotide

Sequence	apparent Kd [1] [µM]	apparent Kd [2] [µM]	apparent Kd [3] [µM]	apparent Kd [4] [µM]
GCACGGCAUGUAGGAUAUCGAGCGCCGGGCGCUCGAGAAGGACAUGAGGAUCACCCAUGUGCUCACAGUGAGUGAGUGCUGUGC	0.0196	0.0374		
AUGACAGGCAAAGCGCAACGGCAAACAUGAGGAUCACCCAUGUAGGAUAUGCUACACAAAGUGUAGCAGAAGGACAUACGACGA	0.0364	0.0752		
UAAGCCGGGUCUGCAUGAGCUUACAUGAGGAUCACCCAUGUAAGAAGGGACGCUACGUUAUAGUGUCAGGAUAUUGCGAACGGG	0.00515	0.00566		
UACAUUGCUUAGAAGGGAUAUAUAUAAUUUUAGUCAGGAUAUAGAUACAGUACAACAUGAGGACAUGAGGAUCACCCAUGUAUU			0.0259	0.0184
AGCGUGGAGACAGGAUAUGAGAAUAGAUAGAAAUCAGAAGGGUCACAUGAGGAUCACCCAUGUAAAGUCUUGAGGAUGAGUGAU	0.0865	0.208		
UCCAGGCGAGGAUAUACUUAGAUUUUUUCGUUUAGUCUCGAACAUGAGGAUCACCCAUGUAGAAGGUGCUUCAC	0.0456	0.042		
AGCCAACAUGAGGAUCACCCAUGUGUACGUUAUGUAGGAUAUCUGAUGCGCGCGUGCGCAAGAGAAGGACGAGACG			0.0334	0.0212
ACAUGAGGAUCACCCAUGUUGAAUUAGGAUAUUUGACUGCACAUGAGGUUCACCCAUGUUCUACCGAAGAAGGGAUUAAUAAUU			0.12	0.118
AAUUUACAUGAGGAUCACCCAUGUGAGGAUAUAUAUACAUGCUUGUUAUUGCGUGUGUGUAGAAGGCGCGUGAU	0.0647	0.115		
AUCAUGUAAGGAUAUCUUACAUGUGACUUCGGUCACAGUUAAGAGAAGGUACAUGAGGAUCACCCAUGUAUAAC	0.028	0.0453		
GGGAAGUGAGGAUAUGCUGCUCGUCACUUGCGUGAUGAGUAGCAGAAGGUACAUGAGGAUCACCCAUGUAAAGA	0.0295	0.0207		
UACCUGAGGCAAAGCUUUAGGUAUACAUGAGGAUCACCCAUGUAGGAUAUGGUAGGCUUUGCCUACCAGAAGGACAUGUUAAUU	0.0197	0.0553		
AACCUAUUACAGAAGGCCAGCUACAUGAGGAUCACCCAUGUCGAGUCAUGGAGGAUAUGUAGUAAUUUGCACGCGGACGAGUAC			0.0526	0.00582
UCUUUGUUUGUGAGGAUAUCGGUGGGAUGGGUUGUCGAGAAGGCACAUGAGGAUCACCCAUGUGUGGGACAGCA	0.0153	0.0152		
GUUGCUUAUGAGAAGGCGAUCAUGAAACAUGAUCGAGGAUAUCAUGUAAACAUGAGGAUCACCCAUGUAUGGGUAUUAUGCAGC			0.32	0.0693
UCAGUAGAGUCAGGAUAUACGUCCAAAUUUCCUCACAUGAGGAUCACCCAUGUAGAAGGGACUCUACUGUAAGUCGGAAACGAC	0.00742	0.031		
GCCUUAUCCGUCAGGAUAUACAUUUGUUAGUUGUUGUAGAAGGGACAUGAGGAUCACCCAUGUACAUUACAUUG	0.0194	0.0224		
GUCUUUUUACAGAAGGUGUUUAACAUGAGGAUCACCCAUGUAUAUAUGGUUAAAUUUGAUAAUAACAAGGAUAUGUACUAAUCA			0.0534	0.0464
GGUUGACAAAGUCAACCUAAACGAACAUGAGGAUCACCCAUGUAGGAUAUGCUACUCAAAGAGUAGCAGAAGGACAUGUGCCUU	0.0376	0.273		
AAUUUAAAGGGAGGAUAUACAUGAGGAUCACCCAUGUAAUCAUAUGAUAUUUUUUUUGUAUGAGUGUAGAAGGCCCAAAUAAAA	0.00772	0.0093		
ACCGAAUGAACAUGAGGAUCACCCAUGUACAGGAAACUGAAUGAGGAUAUCGAUAGCAAAGCUAUCGAGAAGGCAUGGGUCGGU			0.285	0.0697
AUGUUACAUGAGGAUCACCCAUGUGAGGAUAUGUGUACCGGUAAAAAAGUGUCUGGCCACAGAAGGCAUUUGGA	0.0294	0.033		
UUUGUCUGUGUGAGGAUAUACUUUGUUUGGUCGUUGUAGAAGGCACAUGAGGAUCACCCAUGUAGUUUGUUGUG	0.0204	0.0229		
